An excerpt weighted towards active compounds, which were near 3.1% of everything screened.
HIV Env fusion: HIV envelope-mediated fusion inhibition. HeLa-JRFL Env/CEM21 cell fusion, luciferase. actives 1.1% (n = 360,000). inhibition, % at 12.3 µM. AID 651610;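 active = mean replicate inhibition score of at least 50 and every replicate individually at or above 50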
PAX8 reporter: PAX8 transcriptional activity inhibition; RMG-I TPO-luciferase reporter, SteadyGlo, 24 h; inhibition, % at 12.6 µM; actives 1.2% (n = 360,000); AID 652154;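 active = mean replicate inhibition at least 60% with every replicate also reaching 60%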;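 also: luciferase light reporting Pax8 driven TPO promoter activity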
FN deposition inh: fibronectin deposition inhibition | AH1F fibroblasts, Alexa488-fibronectin deposition fluorescence, overnight | inhibition, % at 12.6 µM | actives 0.086% (n = 350,000) | AID 743247;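 active = mean inhibition across replicates of 30% or more, regardless of how many single replicates reach that level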
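Material: AH1F fibroblast monolayer depositing Alexa488-labelled fibronectin into matrix | Input: 10000 AH1F cells/well | Medium: DMEM plus 2% serum, read in PBS | Reagent: Alexa488-fibronectin, 24 nM final in well | Compound dosing: One dose per compound, pinned | Schedule: 1 h adhesion, overnight exposure | Measured by: Fluorescence at 485 nm excitation, 525 nm emission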
FGF22 binding: binders of recombinant human FGF22 by thermal shift; Q9HCT0; SYPRO orange fluorescence; percent of sucrose octasulfate shift, DMSO zero; activity (Tm shift, normalised), % at 9.99 µM; actives 1.5% (n = 340,000);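 active = mean Tm shift, scaled 0 neutral to 100 positive control, at about 1.3% or above, every replicate too, limit read from the data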
Target sequence (Q9HCT0 whole entry, looked up): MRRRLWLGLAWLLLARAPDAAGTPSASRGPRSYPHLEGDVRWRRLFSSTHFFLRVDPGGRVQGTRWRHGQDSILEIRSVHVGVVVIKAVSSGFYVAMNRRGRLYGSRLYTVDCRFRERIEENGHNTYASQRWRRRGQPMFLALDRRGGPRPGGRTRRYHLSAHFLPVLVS
PGC1a acetyl inh: PGC1a acetylation modulation, inhibitor mode; U2OS PGC1a acetylation, AlphaScreen anti-acetyl-lysine; with virally co-expressed GCN5 acetyltransferase; actives 0.17% (n = 350,000); inhibition, % at 15.6 µM;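 active = every replicate shows inhibition of at least 40%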
EWS-Fli inh: blocks EWS/Fli oncoprotein-driven transcription; inhibition, % at 12.6 µM; AID 651661; actives 0.67% (n = 350,000); A673 NR0B1-luciferase reporter, viability-normalised;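 active = mean inhibition of at least 50% after viability correction, with every replicate also passing that limit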;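 also: firefly luciferase signal divided by Alamar Blue viability fluorescence both relative to DMSO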
Large screens that a line does not name were inactive.

O=C(Cc1ccccn1)N1CCCCN2[C@H](CO)[C@@H](c3ccc(-c4ccccc4)cc3)[C@@H]2C1	none (no result: HIV Env fusion, FN deposition inh)
COc1c(C)cc(C(=O)C2CCCN(Cc3cccc(C)n3)C2)cc1C (centres undefined)	FGF22 binding 43.5 (no result: PGC1a acetyl inh)
COc1ccc(CNCCc2ccccc2F)c(OC)c1C	none
O=[N+]([O-])c1ccccc1-c1cc(-c2ccccc2)cc(-c2ccccc2)[n+]1Cc1ccccc1Cl	HIV Env fusion 61.1, PAX8 reporter 86.1, EWS-Fli inh 51.5 (no result: PGC1a acetyl inh)
CC=Cc1ccc2n(c1=O)C[C@@H]1[C@@H](CO)[C@H](C(=O)OC)[C@H]2N1C(=O)CC1CC1 (mixture of isomers)	none (no result: HIV Env fusion, FN deposition inh)
O=C(NN=Cc1ccc(N(CCCl)CCCl)cc1Cl)c1cccnc1	HIV Env fusion 56.0 (no result: PGC1a acetyl inh)
O=P(O)(O)CN1CCNCCN(CP(=O)(O)O)CCNCC1	FGF22 binding 43.0 (no result: HIV Env fusion)
COC(COC(N)=O)C1=C(N2CC2)C(=O)C(C)=C(N2CC2)C1=O (centres undefined)	none
O=C(/C=C/C=C/c1ccccc1)CC1(O)C(=O)Nc2ccccc21 (centres undefined)	FGF22 binding 43.4
COC(=O)C(O)(c1ccc(NC(=S)NC(=O)c2ccc(Cl)cc2Cl)cc1)C(F)(F)F (centres undefined)	PAX8 reporter 83.8 (no result: HIV Env fusion, PGC1a acetyl inh)
COc1ccc(OC(=O)N(C)C[C@@H]2OCc3ccccc3-c3c(n(C)c4ccccc34)C(=O)N([C@@H](C)CO)C[C@H]2C)cc1	none (no result: HIV Env fusion, FGF22 binding)
O=c1[nH]c(=O)n(Cc2ccccc2Cl)c(O)c1/C=C1/C=CC=N1	EWS-Fli inh 59.9 (no result: PGC1a acetyl inh)
CCCN1[C@@H]2c3ccc(-c4ccccc4)c(=O)n3C[C@H]1[C@H](CO)[C@H]2C(=O)OC	none (no result: HIV Env fusion, FN deposition inh, PGC1a acetyl inh)
Cn1cc(C(=O)NP(=O)(N2CCOCC2)N2CCOCC2)c2ccccc21	FGF22 binding 44.1
Cn1cc(C(=O)N2CCOCC2)c2ccccc21	none (no result: FGF22 binding)
C=CCn1c(O)c(/C=C2/C=CC=N2)c(=O)[nH]c1=O	none
COc1cccc(C(=O)C2CCCN(Cc3cccc(C)n3)C2)c1 (centres undefined)	FGF22 binding 44.2 (no result: PGC1a acetyl inh)
Cc1cccc(C(O)(C(=O)NNC(=O)CN2CCN(C)CC2)c2cccc(C)c2)c1	none
COc1ccc(C(O)(c2cncnc2)C2CC2)cc1 (centres undefined)	none (no result: FN deposition inh)
CC(C)CC#Cc1ccc([C@@H]2[C@H](CO)N3CCCCN(C(=O)Cc4ccccn4)C[C@@H]23)cc1	none (no result: HIV Env fusion, FN deposition inh)
Clc1ccc(C[n+]2c(-c3ccccc3)cc(-c3ccccc3)cc2-c2ccccc2)cc1	HIV Env fusion 107.2, PAX8 reporter 97.3
CCCN1[C@@H]2Cn3c(ccc(-c4cccc(OC)c4)c3=O)[C@H]1[C@@H](C(=O)OC)[C@@H]2CO	none (no result: HIV Env fusion, PAX8 reporter, FN deposition inh, FGF22 binding)
c1ccc(C[n+]2ccccc2)cc1	none (no result: PGC1a acetyl inh)
Cc1nn(Cc2ccccc2)c(C)c1C(=O)OCC(=O)Nc1cc(S(C)(=O)=O)ccc1Cl	FGF22 binding 43.2 (no result: FN deposition inh)
O=C(Nc1cccc(OC(=O)N2CCOCC2)c1)N1CCOCC1	HIV Env fusion 72.4 (no result: FN deposition inh, FGF22 binding, PGC1a acetyl inh, EWS-Fli inh)
O=C(Cc1cccnc1)N1CCCCN2[C@@H](CO)[C@@H](c3ccc(/C=C/c4ccccc4)cc3)[C@@H]2C1	none (no result: HIV Env fusion, FN deposition inh)
Fc1ccc(CN2CC3NC(C2)C3c2ccc(Br)cc2)cc1 (centres undefined)	none (no result: HIV Env fusion, PAX8 reporter, FGF22 binding, PGC1a acetyl inh, EWS-Fli inh)
COc1ccc(C(=O)C2CCCN(Cc3ccccn3)C2)c(OC)c1 (centres undefined)	FGF22 binding 43.0 (no result: PGC1a acetyl inh)
CCOC(C[n+]1c(-c2ccccc2)cc(C)cc1-c1ccccc1)OCC	PAX8 reporter 67.3 (no result: PGC1a acetyl inh)
COc1ccc(CNCCc2c[nH]c3ccccc23)c(OC)c1C	HIV Env fusion 70.6
COc1c(C)cc(C(=O)C2CCCN(C3CCOCC3)C2)cc1C (centres undefined)	FGF22 binding 43.1
CCOC(=O)[C@]1(C#N)[C@@H]2C=CC(C(N)=O)=CN2[C@@H](C(N)=O)[C@@H]1c1ccc(F)cc1	PGC1a acetyl inh 88.2 (no result: FGF22 binding)
Cc1cccc(CN2CCCC(C(=O)c3cccc(OC(C)C)c3)C2)n1 (centres undefined)	none (no result: FGF22 binding, PGC1a acetyl inh, EWS-Fli inh)
C=CCN1[C@@H]2CN(C(=O)NC(C)C)C[C@H]1C2c1ccc(Br)cc1 (some centres undefined)	none (no result: HIV Env fusion, PAX8 reporter, FGF22 binding, PGC1a acetyl inh, EWS-Fli inh)
Fc1ccc(C[n+]2c(-c3ccccc3)cc(-c3ccccc3)cc2-c2ccccc2)cc1	PAX8 reporter 88.6 (no result: PGC1a acetyl inh)
CC1=C(N2CC2)C(=O)C(CO)=C(N2CC2)C1=O	HIV Env fusion 80.1, PAX8 reporter 117.9
FC(F)(F)CN1C[C@@H]2C(c3ccccc3)[C@H](C1)N2CC1CC1 (some centres undefined)	none (no result: HIV Env fusion, PAX8 reporter, FGF22 binding, PGC1a acetyl inh, EWS-Fli inh)
CC(=O)OC(C)(C)/C=C/C(=O)C(C)(O)C1C(O)CC2(C)C3CC=C4C(CC(O)C(=O)C4(C)C)C3(C)C(=O)CC12C (centres undefined)	HIV Env fusion 65.2, PAX8 reporter 108.4, FN deposition inh 30.5, PGC1a acetyl inh 70.3
CC(=O)/C=C/c1ccccc1	none (no result: HIV Env fusion, PAX8 reporter, FN deposition inh)
CSc1ncc(CN2CCCC(C(=O)c3sccc3C)C2)cn1 (centres undefined)	none (no result: FN deposition inh)
O=C(Cc1ccccc1)N1CC2(C1)[C@H](c1ccccc1)[C@@H](CO)N2Cc1cccc(Cl)c1	none (no result: HIV Env fusion)
S=C(NCCc1ccccc1)N1Cc2cc(Br)ccc2-n2nncc2C1	HIV Env fusion 56.7 (no result: FN deposition inh)
CCCc1nc2ccc(Br)cc2c(=O)n1-c1ccc([N+](=O)[O-])c(C(F)(F)F)c1	PAX8 reporter 93.4 (no result: FGF22 binding, EWS-Fli inh)
COc1cc(C)c(CNCCc2c[nH]c3ccccc23)cc1C	HIV Env fusion 81.4
CC(=O)N1[C@@H]2c3ccc(-c4cccc(C(=O)N(C)C)c4)c(=O)n3C[C@H]1[C@H](CO)[C@H]2C(=O)O	none (no result: HIV Env fusion, PAX8 reporter, FN deposition inh, FGF22 binding)
Cc1ccc(C(O)(C(=O)NNC(=O)CN2CCN(C)CC2)c2ccc(C)cc2)cc1	FGF22 binding 44.3 (no result: PGC1a acetyl inh)
C[C@@H]1CN([C@H](C)CO)C(=O)c2c(c3ccccc3n2C)-c2ccccc2CO[C@H]1CN(C)C(=O)Oc1ccccc1	none (no result: HIV Env fusion, EWS-Fli inh)
CC(=O)OC(C)(C)/C=C/C(=O)[C@](C)(O)[C@H]1[C@H](O)C[C@@]2(C)[C@@H]3CC=C4[C@H](C[C@H](O)C(=O)C4(C)C)[C@]3(C)C(=O)C[C@]12C	PGC1a acetyl inh 88.1 (no result: HIV Env fusion, PAX8 reporter, FN deposition inh, FGF22 binding, EWS-Fli inh)
Cc1ccsc1C(=O)C1CCCN(Cc2cnc(N3CCCC3)s2)C1 (centres undefined)	FGF22 binding 43.8 (no result: PGC1a acetyl inh)
COC(=O)[C@@H]1[C@@H](CO)[C@@H]2Cn3c(ccc(C4=CCCCC4)c3=O)[C@H]1N2CC1CCCC1	none (no result: HIV Env fusion, PAX8 reporter, FN deposition inh, FGF22 binding, PGC1a acetyl inh)
CC(=O)OC(C)(C)/C=C/C(=O)C(C)(O)C1[C@H](O)C[C@@]2(C)C3CC=C4C(CC[C@@H](O)C4(C)C)[C@]3(CO)C(=O)C[C@]12C (some centres undefined)	PAX8 reporter 112.1 (no result: PGC1a acetyl inh)
